In ChEMBL document CHEMBL1141783, “Neuroprotective and antioxidant activity of compounds from the aerial parts of Dioscorea opposita” (2005) one finds Activity data, which are given here for four compounds.

Assay [1] has as its system Brain. As to the kind of experiment: Antioxidant activity in rat brain assessed as malondialdehyde level at 568 uM by thiobarbituric acid method. Format: functional. Put shortly:
(§1)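 Rat brain MDA was measured by the thiobarbituric acid method, following a previously published protocol. Each compound was tested at three final concentrations. Freshly prepared vitamin C served as the positive control.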

In assay [2] the test system is Plasma. As to the kind of experiment: Antioxidant activity in New Zealand White rabbit plasma assessed as increase in conjugated diene formation at 568 uM by thiobarbituric acid method. The class given is functional, Oryctolagus cuniculus. The essentials: (§2)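 LDL was isolated from New Zealand White rabbit plasma, and its susceptibility to oxidation was measured by a previously published method. Each compound was tested at three final concentrations. Freshly prepared vitamin C served as the positive control.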

Assay [3] concerns Plasma. As to the kind of experiment: Antioxidant activity in New Zealand White rabbit plasma assessed as increase in conjugated diene formation at 21.7 uM by thiobarbituric acid method. The class given is functional, Oryctolagus cuniculus. Put shortly: as §2
In assay [4] the test system is Brain. As to the kind of experiment: Antioxidant activity in rat brain assessed as malondialdehyde level at 21.7 uM by thiobarbituric acid method. The class given is functional. Put shortly:
as §1

Assay [5] can be described thus: Neuroprotective activity in Swiss-Webster mouse neocortical cells with oxygen and glucose deprivation assessed as decrease in lactic dehydrogenase leakage at 2.17 uM. Also noted: scale not given: the % may be the effect or the level left. The class given is functional. Put shortly:
(§3)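 Cultured neocortical cells were exposed to OGD with compound at one of three final concentrations; controls received the same volume of glucose-free Earle's buffer instead. For OGD, the chamber was flushed with 95% N2/5% CO2 for 10 min, sealed, and kept at 37 °C for 25 min, followed by 30 min under normal conditions. The treatment was repeated twice, and cells were held 6 h at 37 °C after the last one. LDH was measured in medium and in freeze-thaw lysate. Leakage = extracellular/(extracellular+intracellular) ×100%.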

The subject of assay [6] is Brain. As to the kind of experiment: Antioxidant activity in rat brain assessed as malondialdehyde level at 2.17 uM by thiobarbituric acid method. Format: functional. The essentials:
as §1

A short description of assay [7]: Neuroprotective activity in Swiss-Webster mouse neocortical cells with oxygen and glucose deprivation assessed as decrease in lactic dehydrogenase leakage at 217 uM. The class given is functional. Also noted: scale not given: the % may be the effect or the level left. Put shortly: as §3
Assay [8] is described as follows: Neuroprotective activity in Swiss-Webster mouse neocortical cells with oxygen and glucose deprivation assessed as decrease in lactic dehydrogenase leakage at 21.7 uM. Further details: scale not given: the % may be the effect or the level left. Format: functional. The essentials: as §3
The test system of assay [9] is Brain. As to the kind of experiment: Antioxidant activity in rat brain assessed as malondialdehyde level at 217 uM by thiobarbituric acid method. Format: functional. The essentials: as §1
Assay [10] deals with Plasma. As to the kind of experiment: Antioxidant activity in New Zealand White rabbit plasma assessed as increase in conjugated diene formation at 2.17 uM by thiobarbituric acid method. Format: functional, Oryctolagus cuniculus. The essentials:
as §2

For assay [11], the system named is Plasma. As to the kind of experiment: Antioxidant activity in New Zealand White rabbit plasma assessed as increase in conjugated diene formation at 217 uM by thiobarbituric acid method. The class given is functional, Oryctolagus cuniculus. Put shortly:
as §2

The subject of assay [12] is Plasma. As to the kind of experiment: Antioxidant activity in New Zealand White rabbit plasma assessed as increase in conjugated diene formation at 370 uM by thiobarbituric acid method. Format: functional, Oryctolagus cuniculus. Put shortly: as §2
The nature of assay [13]: Neuroprotective activity in Swiss-Webster mouse neocortical cells with oxygen and glucose deprivation assessed as decrease in lactic dehydrogenase leakage at 37 uM. The class given is functional. Also noted: scale not given: the % may be the effect or the level left. The essentials: as §3
For assay [14], the system named is Brain. As to the kind of experiment: Antioxidant activity in rat brain assessed as malondialdehyde level at 37 uM by thiobarbituric acid method. Format: functional. Put shortly: as §1
The test system of assay [15] is Plasma. As to the kind of experiment: Antioxidant activity in New Zealand White rabbit plasma assessed as increase in conjugated diene formation at 37 uM by thiobarbituric acid method. The class given is functional, Oryctolagus cuniculus. Put shortly: as §2
The nature of assay [16]: Neuroprotective activity in Swiss-Webster mouse neocortical cells with oxygen and glucose deprivation assessed as decrease in lactic dehydrogenase leakage at 3.70 uM. The class given is functional. Also noted: scale not given: the % may be the effect or the level left. The essentials: as §3
Assay [17] relates to Brain. As to the kind of experiment: Antioxidant activity in rat brain assessed as malondialdehyde level at 370 uM by thiobarbituric acid method. Format: functional. The essentials: as §1
In assay [18] the test system is Plasma. As to the kind of experiment: Antioxidant activity in New Zealand White rabbit plasma assessed as increase in conjugated diene formation at 3.70 uM by thiobarbituric acid method. The class given is functional, Oryctolagus cuniculus. Put shortly: as §2
Assay [19] can be described thus: Neuroprotective activity in Swiss-Webster mouse neocortical cells with oxygen and glucose deprivation assessed as decrease in lactic dehydrogenase leakage at 370 uM. The class given is functional. Also noted: scale not given: the % may be the effect or the level left. Put shortly:
as §3

Assay [20] concerns Brain. As to the kind of experiment: Antioxidant activity in rat brain assessed as malondialdehyde level at 3.70 uM by thiobarbituric acid method. Format: functional. Put shortly:
as §1

`O=C1O[C@H]([C@@H](O)CO)C(O)=C1O` [ASCORBIC ACID]: the figures for the Activity with Brain [1] and in the assay with Plasma [2] were 1.35 nmol/mg and 0.17%, respectively.

For `COc1cc(-c2cc(=O)c3c(O)cc(O[C@@H]4O[C@H](CO)[C@@H](O)[C@H](O)[C@H]4O)cc3o2)ccc1O`, the Activity in the assay on Plasma [3] is 66.21%; in the assay on Brain [4] it was 1.19 nmol/mg protein; in assay [5], 27.35%; with Brain [6], 1.37 nmol/mg protein; in assay [7] it was 21.99%; in assay [8] it was 22.51%. For the same compound, the Activity in the assay with Brain [9] worked out at 0.95 nmol/mg protein; with Plasma [10] it was 62.24%; in the assay on Plasma [11], 11.52%.

In the case of `COc1cc(-c2cc(=O)c3c(O)cc(O)cc3o2)ccc1O[C@@H]1O[C@H](CO)[C@@H](O)[C@H](O)[C@H]1O`, the Activity with Plasma [3] is 30.16%; with Brain [4], 1.43 nmol/mg protein; in [5], 25.52%; with Brain [6] it was 1.46 nmol/mg protein; in [7], 21.14%; in assay [8], 22.74%. The figures for the Activity in the assay with Brain [9], in the assay on Plasma [10] and in the assay on Plasma [11] were 1.16 nmol/mg protein, 51.62% and 0.32%, respectively.

As for `COC1=CC(=O)c2c(ccc3cc(O)c(O)cc23)C1=O`, the Activity with Plasma [12] was found to be 95.09%; in assay [13], 41.09%; with Brain [14] it was 1.43 nmol/mg protein; in the assay with Plasma [15], 112.97%; in assay [16] it was 38.3%; in the assay with Brain [17], 1.23 nmol/mg protein. For the same compound, the Activity with Plasma [18] stood at 67.46%; in assay [19] it was 36.58%; with Brain [20], 1.52 nmol/mg protein.
